Test results as given in publication PMC3243785 (Chemical research in toxicology, 2011).
≈ marks a conversion by molar mass, not a printed value. Read-outs that look alike come from different tables or passages of the source.

How the values were obtained:
[1] = tested on: P450 2B enzymes; assay: BROD activity of hepatic microsomes from inducer-treated rats; type: biochemical, rat; conditions: intraperitoneal inducer treatment of male Sprague-Dawley rats, relative to VEH
[2] = tested on: P450 3A; assay: BQ activity of hepatic microsomes from inducer-treated rats; type: biochemical, rat; conditions: intraperitoneal inducer treatment of male Sprague-Dawley rats, relative to VEH
[3] = tested on: hepatic microsomes from PB-, DEX- or VEH-treated rats (P450 enzymes); assay: Enantioselective gas chromatography; type: in vitro ADME, rat; conditions: for Enantiomeric fraction (EF), range over time course: 50 μM PCB 136
[4] = tested on: hepatic microsomes from PB-, DEX- or VEH-treated rats (P450 enzymes); type: in vitro ADME, rat; conditions: for Metabolite identified by GC/MS (major/minor): large scale experiment; for Metabolite formation, Percent of ΣOH-PCB: 37°C; for Percent of PCB 136 converted to the metabolite / Percent of PCB 136 metabolized to the metabolite: 50 μM PCB 136; for Formation of metabolite relative to microsomes from VEH-treated rats: 2 min incubation; for Percent of PCB 136 metabolized to the metabolite: microsomes from PB-, DEX- or VEH-treated rats
[5] = tested on: Ryanodine receptors (RyRs); conditions: cited from earlier work
[6] = tested on: rat recombinant P450 2B1; conditions: cited from earlier work
[7] = Aqueous solubility of PCB 136 in incubation buffer by light scattering; type: physicochemical; conditions: phosphate buffer (incubation buffer), pH 7.4
Summary of the method: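 Test compound dissolved in DMSO was added to 0.1 M phosphate buffer containing 3 mM MgCl2. Light scattering was read at 37 °C in a Peltier-controlled luminescence spectrophotometer, with excitation and emission both at 400 nm and 5 nm slits. Integration time was 5 s, with 5 min pre-recording followed by 5 min recording.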

[8] = all incubations with 5 μM PCB 136
[9] = all three microsomal preparations
[10] = microsomes from PB-treated rats
[11] = microsomes from DEX-treated rats, 5 μM PCB 136, 5 min
[12] = microsomes from DEX-treated rats
[13] = microsomes from PB-treated rats, 5 μM PCB 136, 5 min
[14] = microsomes from PB-treated rats, 50 μM PCB 136, 5 min
[15] = microsomes from VEH-treated rats, 5 μM PCB 136, 5 min

## CCC1(c2ccccc2)C(=O)NC(=O)NC1=O [PB, phenobarbital]
[1]
  Increase in BROD activity in hepatic microsomes of treated rats: 94 fold

## C[C@@H]1C[C@H]2[C@@H]3CCC4=CC(=O)C=C[C@]4(C)[C@@]3(F)[C@@H](O)C[C@]2(C)[C@@]1(O)C(=O)CO [DEX, dexamethasone]
[2]
  Increase in BQ activity in hepatic microsomes of treated rats: 84 fold
[1]
  Increase in BROD activity in hepatic microsomes of treated rats: 7 fold

## Oc1cc(Cl)c(Cl)c(-c2c(Cl)ccc(Cl)c2Cl)c1Cl [5-OH-PCB 136, 2,2',3,3',6,6'-hexachlorobiphenyl-5-ol]
[3]; PB-microsomes
  Enantiomeric fraction (EF), range over time course: 0.70-0.72
[3]; VEH-microsomes
  Enantiomeric fraction (EF), range over time course: 0.62-0.75
[3]; VEH-microsomes, 50 μM PCB 136, 1 min
  Enantiomeric fraction (EF): 0.62
[3]; [8]
  Enantiomeric fraction (EF), direction of enrichment: > 0.5
[3]; [9]
  Enantiomeric fraction (EF), direction of enrichment: > 0.5
[4]; [10]
  Metabolite identified by GC/MS (major/minor): major metabolite
  Percent of PCB 136 converted to the metabolite: approximately 22%
  Formation of metabolite relative to microsomes from VEH-treated rats: 84 times
[4]; [11]
  Metabolite formation, Percent of ΣOH-PCB: 94%
[4]; [12]
  Percent of PCB 136 converted to the metabolite: ~2%
  Formation of metabolite relative to microsomes from VEH-treated rats: 8 times
[4]; [13]
  Metabolite formation, Percent of ΣOH-PCB: 78%
[4]; [14]
  Metabolite formation, Percent of ΣOH-PCB: 99%
[4]; [15]
  Metabolite formation, Percent of ΣOH-PCB: 83%
[4]; microsomes from VEH-treated rats
  Percent of PCB 136 converted to the metabolite: ~0.4%

## Oc1cc(Cl)c(-c2c(Cl)ccc(Cl)c2Cl)c(Cl)c1Cl [4-OH-PCB 136, 2,2',3,3',6,6'-hexachlorobiphenyl-4-ol]
[3]; DEX-microsomes, 5 μM PCB 136, 30 min
  Enantiomeric fraction (EF): 0.22
[3]; DEX-microsomes, 50 μM PCB 136, 1 min
  Enantiomeric fraction (EF): 0.39
[3]; DEX-microsomes, 50 μM PCB 136, 10 min
  Enantiomeric fraction (EF): 0.33
[3]; PB-microsomes, 50 μM PCB 136, 1 min
  Enantiomeric fraction (EF): 0.43
[3]; [8]
  Enantiomeric fraction (EF), direction of enrichment: < 0.5
[3]; [9]
  Enantiomeric fraction (EF), direction of enrichment: < 0.5
[5]
  Concentration needed to double basal RyR activity (EC2x): 1.60 µM
[4]; [10]
  Metabolite identified by GC/MS (major/minor): minor metabolites
[4]; [11]
  Metabolite formation, Percent of ΣOH-PCB: 3%
[4]; microsomes from DEX-treated rats, 50 μM PCB 136, 5 min
  Metabolite formation, Percent of ΣOH-PCB: 2%
[4]
  Percent of PCB 136 metabolized to the metabolite: 0.1%
[4]; [14]
  Metabolite formation, Percent of ΣOH-PCB: 1%
[4]; [15]
  Metabolite formation, Percent of ΣOH-PCB: 15%
[6]
  Formation of metabolite by rat recombinant P450 2B1: no detectable quantities

## Clc1ccc(Cl)c(-c2c(Cl)ccc(Cl)c2Cl)c1Cl [(-)-PCB 136]
[5]; enantiospecific
  Activity towards RyRs: displays activity

## Clc1ccc(Cl)c(-c2c(Cl)ccc(Cl)c2Cl)c1Cl [PCB 136, 2,2',3,3',6,6'-hexachlorobiphenyl]
[3]; PB-microsomes, 5 μM PCB 136, 5 min incubation
  Enantiomeric fraction (EF): 0.35
[3]; VEH-microsomes, 5 μM PCB 136, 5 min incubation
  Enantiomeric fraction (EF): 0.49
[7]
  solubility: ~0.25 µM (≈ 0.0902 µg/mL)

## Oc1c(O)c(Cl)c(-c2c(Cl)ccc(Cl)c2Cl)c(Cl)c1Cl [4,5-diOH-PCB 136, 2,2',3,3',6,6'-hexachlorobiphenyl-4,5-diol]
[4]; [10]
  Metabolite identified by GC/MS (major/minor): minor metabolites
[4]; [11]
  Metabolite formation, Percent of ΣOH-PCB: 3%
[4]
  Percent of PCB 136 metabolized to the metabolite: < 0.1%
[4]; [13]
  Metabolite formation, Percent of ΣOH-PCB: 22%
[4]; [15]
  Metabolite formation, Percent of ΣOH-PCB: 2%
[4]; microsomes from VEH-treated rats, 50 μM PCB 136, 5 min
  Metabolite formation, Percent of ΣOH-PCB: 1%
